Experimental data taken from ChEMBL document CHEMBL3875170, “2-Methyl-4/5-nitroimidazole derivatives potentiated against sexually transmitted Trichomonas: Design, synthesis, biology and 3D-QSAR study” (Eur J Med Chem, 2016).
Converted amounts (≈) assume the structure as drawn.

Legend:
Trichomonas vaginalis [1] = assay: Antiparasitic activity against metronidazole resistant Trichomonas vaginalis ATCC 50143 after 48 hrs by trypan blue exclusion assay; type: functional; conditions: ATCC 50143, 48 h
Method in brief: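 T. vaginalis trophozoites ([…]), log phase, grown in TYM with 10% FCS, vitamin mix and penicillin/streptomycin at 37 °C. Test agents from DMSO stocks serially diluted in TYM; DMSO/TYM vehicle controls. Anaerobic incubation at 37 °C with microscopic viability checks from 3 to 48 h by trypan blue exclusion. MIC is the lowest concentration killing all cells by 48 h. Repeated three times.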

[2] = Selectivity index, ratio of IC50 for human HeLa cells to MIC for metronidazole sensitive Trichomonas vaginalis ATCC 33592; type: toxicity, cell-based; conditions: read-out: Selectivity Index
Method in brief: (§1)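 SI is HeLa IC50 divided by parasite MIC. HeLa cells seeded at 2 × 10⁴/well in triplicate in DMEM with 10% FCS, 24 h at 37 °C in 5% CO2. Medium then replaced with compound dilutions (0.05% DMSO controls) for 24 h. Viability by MTT read at OD540; IC50 is the concentration killing 50% of cells. MIC from 48 h trypan blue parasite killing in TYM.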

Trichomonas vaginalis [3] = assay: Antiparasitic activity against metronidazole sensitive Trichomonas vaginalis ATCC 33592 after 48 hrs by trypan blue exclusion assay; type: functional; conditions: ATCC 33592, 48 h
Trichomonas vaginalis [4] = assay: Potency index, ratio of metronidazole MIC to compound MIC for metronidazole sensitive Trichomonas vaginalis ATCC 33592; type: functional
[5] = Selectivity index, ratio of IC50 for human HeLa cells to MIC for metronidazole resistant Trichomonas vaginalis ATCC 50143; type: toxicity, cell-based; conditions: read-out: Selectivity Index; method in brief: as §1
[6] = Cytotoxicity against human HeLa cells after 24 hrs by MTT assay; type: toxicity, cell-based
Method in brief: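 HeLa cells seeded at 2 × 10⁴ per well in DMEM with 10% FCS, in triplicate, and held 24 h at 37 °C in 5% CO₂. Exposed to compound dilutions for 24 h; controls received 0.05% DMSO. MTT in PBS pH 7.4 added, formazan dissolved in DMSO, OD540 read. IC50 taken as the concentration killing 50% of cells.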

Trichomonas vaginalis [7] = assay: Potency index, ratio of metronidazole MIC to compound MIC for metronidazole resistant Trichomonas vaginalis ATCC 50143; type: functional

Row | Structure (SMILES) | MIC (Trichomonas vaginalis [1]) [µM] | selectivity ratio [2] | MIC (Trichomonas vaginalis [3]) [µM] | Ratio (Trichomonas vaginalis [4]) | selectivity ratio [5] | IC50 at 24 h [6] [mM] | Ratio (Trichomonas vaginalis [7])
1 | Cc1ncc([N+](=O)[O-])n1CC(O)CN1CCN(c2cccc(Cl)c2Cl)CC1 (racemic) | 151 (≈ 62.5 µg/mL) | > 265 | 18.9 (≈ 7.81 µg/mL) | <=2.4 | > 33 | > 5 | <=12.7
2 | CCCCN1CCN(C(=S)SCC(O)Cn2c([N+](=O)[O-])cnc2C)CC1 (racemic) | 31.2 (≈ 12.5 µg/mL) | 122 | 15.6 (≈ 6.26 µg/mL) | <=2.4 | 61 | 1.91 | <=12.7
3 | Cc1ncc([N+](=O)[O-])n1CC(O)CSC(=S)N1CCN(c2ccccc2F)CC1 (racemic) | 56.9 (≈ 25 µg/mL) | 227 | 14.2 (≈ 6.25 µg/mL) | <=2.4 | 56 | 3.24 | <=12.7
4 | CCN1CCN(CC(O)Cn2c([N+](=O)[O-])cnc2C)CC1 (racemic) | 105 (≈ 31.3 µg/mL) | 407 | 12.1 (≈ 3.6 µg/mL) | <=2.4 | 47 | 4.94 | <=12.7
5 | Cc1ncc([N+](=O)[O-])n1CC(O)Cn1ccnn1 (racemic) | 99.2 (≈ 25 µg/mL) | > 416 | 12.4 (≈ 3.12 µg/mL) | <=2.4 | > 50 | > 5 | <=12.7
6 | Cc1nc([N+](=O)[O-])cn1CC(O)CSC(=S)N1CCN(c2ccccc2)CC1 (racemic) | 297 (≈ 125 µg/mL) | > 227 | 22.7 (≈ 9.56 µg/mL) |  | > 16 | > 5 | <=12.7
7 | CCOC(=O)N1CCN(CC(O)Cn2c([N+](=O)[O-])cnc2C)CC1 (racemic) | 91.6 (≈ 31.3 µg/mL) | 160 | 22.9 (≈ 7.82 µg/mL) |  | 40 | 3.67 | <=12.7
8 | Cc1ncc([N+](=O)[O-])n1CC(O)CN1CCN(c2ccccc2)CC1 (racemic) | 181 (≈ 62.6 µg/mL) | > 220 | 22.6 (≈ 7.82 µg/mL) |  | > 27 | > 5 | <=12.7
9 | Cc1ncc([N+](=O)[O-])n1CC(O)CSC(=S)N(C)C (racemic) | 82.2 (≈ 25 µg/mL) | > 243 | 20.6 (≈ 6.26 µg/mL) |  | > 61 | > 5 | <=12.7
10 | CCN(CC)C(=S)SCC(O)Cn1c([N+](=O)[O-])cnc1C (racemic) | 75.3 (≈ 25 µg/mL) | 65 | 37.6 (≈ 12.5 µg/mL) |  | 32 | 2.46 | <=12.7
11 | Cc1ncc([N+](=O)[O-])n1CC(O)CSC(=S)N1CCCC(C)C1 (racemic) | 69.8 (≈ 25 µg/mL) | 35 | 17.4 (≈ 6.26 µg/mL) | <=2.4 | 8 | 0.609 | 2.5 - 12.6
12 | COc1ccccc1N1CCN(C(=S)SCC(O)Cn2c([N+](=O)[O-])cnc2C)CC1 (racemic) | 55.4 (≈ 25 µg/mL) | > 185 | 27.7 (≈ 12.5 µg/mL) |  | > 90 | > 5 | <=12.7
13 | Cc1ncc([N+](=O)[O-])n1CC(O)CN1CCCC1 (racemic) | 197 (≈ 50.1 µg/mL) | > 102 | 49.2 (≈ 12.5 µg/mL) |  | > 25 | > 5 | <=12.7
14 | Cc1ncc([N+](=O)[O-])n1CC(O)CN1CCCC(C)C1 (racemic) | 88.7 (≈ 25 µg/mL) | > 227 | 22.2 (≈ 6.26 µg/mL) |  | > 56 | > 5 | <=12.7
15 | Cc1ncc([N+](=O)[O-])n1CC(O)CN1CCN(c2ncccn2)CC1 (racemic) | 90 (≈ 31.3 µg/mL) | 174 | 22.5 (≈ 7.82 µg/mL) |  | 43 | 3.93 | <=12.7
16 | Cc1ncc([N+](=O)[O-])n1CC(O)CSC(=S)N1CCN(C(=O)OC(C)(C)C)CC1 (racemic) | 70.2 (≈ 31.3 µg/mL) | 39 | 17.6 (≈ 7.82 µg/mL) | <=2.4 | 9 | 0.689 | <=12.7
17 | Cc1ncc([N+](=O)[O-])n1CC(O)CSC(=S)N1CCC(C)CC1 (racemic) | 69.8 (≈ 25 µg/mL) | 104 | 17.4 (≈ 6.26 µg/mL) | <=2.4 | 26 | 1.82 | 2.5 - 12.6
18 | Cc1ncc([N+](=O)[O-])n1CC(O)CN1CCN(c2ccccn2)CC1 (racemic) | 72.2 (≈ 25 µg/mL) | 101 | 18.1 (≈ 6.26 µg/mL) | <=2.4 | 25 | 1.83 | <=12.7
19 | Cc1ncc([N+](=O)[O-])n1CC(O)CN1C(C)CCCC1C (racemic) | 84.5 (≈ 25 µg/mL) | > 119 | 42.2 (≈ 12.5 µg/mL) |  | > 59 | > 5 | <=12.7
20 | Cc1ncc([N+](=O)[O-])n1CC(O)CN1CCOCC1 (racemic) [MORINIDAZOLE] | 92.6 (≈ 25 µg/mL) | > 108 | 46.3 (≈ 12.5 µg/mL) |  | > 54 | > 5 | <=12.7
21 | Cc1ncc([N+](=O)[O-])n1CC(O)Cn1cnc2ccccc21 (racemic) | 83 (≈ 25 µg/mL) | 181 | 25.9 (≈ 7.82 µg/mL) |  | 54 | 4.53 | <=12.7
22 | COc1ccccc1N1CCN(CC(O)Cn2c([N+](=O)[O-])cnc2C)CC1 (racemic) | 133 (≈ 50.1 µg/mL) | 131 | 33.3 (≈ 12.5 µg/mL) |  | 33 | 4.39 | <=12.7
23 | Cc1ncc([N+](=O)[O-])n1CC(O)CSC(=S)N1CCCC1 (racemic) | 152 (≈ 50.1 µg/mL) | 35 | 37.9 (≈ 12.5 µg/mL) |  | 9 | 1.34 | 2.5 - 12.6
24 | Cc1ncc([N+](=O)[O-])n1CC(O)CN1CCN(c2ccccc2F)CC1 (racemic) | 344 (≈ 125 µg/mL) | > 116 | 43 (≈ 15.6 µg/mL) |  | > 14 | > 5 | <=12.7
25 | Cc1ncc([N+](=O)[O-])n1CC(O)CN1CCC(Cc2ccccc2)CC1 (racemic) | 140 (≈ 50.1 µg/mL) | 40 | 34.9 (≈ 12.5 µg/mL) |  | 10 | 1.43 | <=12.7
26 | Cc1ncc([N+](=O)[O-])n1CC(O)CN1CCN(c2ccco2)CC1 (racemic) | 172 (≈ 57.7 µg/mL) | 163 | 21.5 (≈ 7.21 µg/mL) |  | 20 | 3.52 | <=12.7
